{"source": "paper PMC5548977", "about": "(ESMO Open, 2017)", "key": {"[1]": {"system": "patients with advanced solid tumours", "test": "Phase I dose-escalation study: adverse events, dose-limiting toxicities, MTD", "type": "in vivo, human", "method_in_brief": "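Dosing was intravenous on days 1, 8 and 15 every 28 days, with dose by BSA (actual weight) recalculated each cycle. Escalation started at 20 mg/m2 with one patient per level, doubling until ≥grade 2 toxicity, then 3+3, across nine cohorts up to 780 mg/m2, with an expansion cohort at MTD. Dexamethasone 10 mg IV plus IV 5-HT antagonist premedication was recommended. AEs/DLTs were graded by NCI CTCAE V.3.0 and followed 30 days post-treatment.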"}, "[2]": {"test": "Pharmacokinetics: total ruthenium in plasma by ICP-MS, cycle 1", "type": "in vivo, human", "method_in_brief": "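Cycle 1 plasma was taken on days 1, 2 and 8, pre-infusion and at 15 min, 30 min, 1, 2, 4, 6–8, 10–12 and 24 hours post-infusion, plus pre-dose day 8. Total ruthenium (free and bound) was measured by ICP-MS. Drug was reconstituted in normal saline and given intravenously over 30 min (<500 mL) or 60–90 min (>500 mL). Parameters were derived from concentration–time data and summarised descriptively.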"}, "advanced solid tumours": {"system": "advanced solid tumours", "test": "Anti-tumour activity, tumour response by CT", "type": "in vivo, human", "method_in_brief": "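Adult patients with refractory advanced solid tumours got intravenous infusions on days 1, 8 and 15 of 28-day cycles, at 20–780 mg/m2. CT response assessment was done at baseline and every two cycles per RECIST V.1.1. Disease control was defined as CR, PR or SD. Evaluable patients had at least one response assessment. Treatment continued until confirmed PD. Analysis was descriptive.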"}, "GRP78": {"system": "GRP78", "conditions": "tumour cells; independent preclinical studies; cited from earlier work"}, "[3]": {"system": "drug-resistant PDAC cells", "conditions": "cited from earlier work"}, "[4]": {"system": "metastatic osteosarcoma cells", "conditions": "ex vivo lung metastases model; cited from earlier work"}, "[5]": {"conditions": "in vitro, combination with different classes of cancer drugs; ref 23 24; cited from earlier work"}, "[6]": {"conditions": "ref 9 10, cited from earlier work"}, "[7]": {"conditions": "10 patients with disease control"}, "[8]": {"conditions": "efficacy-evaluable population (n=38)"}}}
{"molecule": "[Cl][Ru-]([Cl])([Cl])[Cl].[Na+].c1ccc2[nH]ncc2c1.c1ccc2[nH]ncc2c1", "note": "[IT-139, sodium trans-(tetrachlorobis(1H-indazole)ruthenate(III))]", "values": [{"measurement": "Any adverse event, patients", "setting": "[1]; 20 mg/m^2 (n=1)", "value": 1}, {"measurement": "Maximum severity of adverse event Grade 1, patients", "setting": "[1]; 20 mg/m^2 (n=1)", "value": 1}, {"measurement": "Related adverse event (related to study drug as assessed by the investigator), patients", "setting": "[1]; 20 mg/m^2 (n=1)", "value": 1}, {"measurement": "Any adverse event, patients", "setting": "[1]; 40 mg/m^2 (n=1)", "value": 1}, {"measurement": "Maximum severity of adverse event Grade 2, patients", "setting": "[1]; 40 mg/m^2 (n=1)", "value": 1}, {"measurement": "Related adverse event (related to study drug as assessed by the investigator), patients", "setting": "[1]; 40 mg/m^2 (n=1)", "value": 1}, {"measurement": "Any adverse event, patients", "setting": "[1]; 80 mg/m^2 (n=1)", "value": 1}, {"measurement": "Maximum severity of adverse event Grade 1, patients", "setting": "[1]; 80 mg/m^2 (n=1)", "value": 1}, {"measurement": "Related adverse event (related to study drug as assessed by the investigator), patients", "setting": "[1]; 80 mg/m^2 (n=1)", "value": 1}, {"measurement": "Any adverse event, patients", "setting": "[1]; 160 mg/m^2 (n=1)", "value": 1}, {"measurement": "Maximum severity of adverse event Grade 1, patients", "setting": "[1]; 160 mg/m^2 (n=1)", "value": 1}, {"measurement": "Related adverse event (related to study drug as assessed by the investigator), patients", "setting": "[1]; 160 mg/m^2 (n=1)", "value": 1}, {"measurement": "Any serious adverse event, patients", "setting": "[1]; 320 mg/m^2 (n=7)", "value": 4}, {"measurement": "Discontinued treatment due to adverse event, patients", "setting": "[1]; 320 mg/m^2 (n=7)", "value": 1}, {"measurement": "Maximum severity of adverse event Grade 1, patients", "setting": "[1]; 320 mg/m^2 (n=7)", "value": 1}, {"measurement": "Maximum severity of adverse event Grade 2, patients", "setting": "[1]; 320 mg/m^2 (n=7)", "value": 3}, {"measurement": "Maximum severity of adverse event Grade 3, patients", "setting": "[1]; 320 mg/m^2 (n=7)", "value": 3}, {"measurement": "Maximum severity of adverse event ≥ Grade 3, patients", "setting": "[1]; 320 mg/m^2 (n=7)", "value": 3}, {"measurement": "Related adverse event (related to study drug as assessed by the investigator), patients", "setting": "[1]; 320 mg/m^2 (n=7)", "value": 7}, {"measurement": "Related serious adverse event, patients", "setting": "[1]; 320 mg/m^2 (n=7)", "value": 1}, {"measurement": "Any adverse event, patients", "setting": "[1]; 420 mg/m^2 (n=5)", "value": 5}, {"measurement": "Any serious adverse event, patients", "setting": "[1]; 420 mg/m^2 (n=5)", "value": 1}, {"measurement": "Discontinued treatment due to adverse event, patients", "setting": "[1]; 420 mg/m^2 (n=5)", "value": 2}, {"measurement": "Maximum severity of adverse event Grade 1, patients", "setting": "[1]; 420 mg/m^2 (n=5)", "value": 1}, {"measurement": "Maximum severity of adverse event Grade 2, patients", "setting": "[1]; 420 mg/m^2 (n=5)", "value": 2}, {"measurement": "Maximum severity of adverse event Grade 3, patients", "setting": "[1]; 420 mg/m^2 (n=5)", "value": 2}, {"measurement": "Maximum severity of adverse event ≥ Grade 3, patients", "setting": "[1]; 420 mg/m^2 (n=5)", "value": 2}, {"measurement": "Related adverse event (related to study drug as assessed by the investigator), patients", "setting": "[1]; 420 mg/m^2 (n=5)", "value": 4}, {"measurement": "Any adverse event, patients", "setting": "[1]; 500 mg/m^2 (n=3)", "value": 3}, {"measurement": "Maximum severity of adverse event Grade 1, patients", "setting": "[1]; 500 mg/m^2 (n=3)", "value": 1}, {"measurement": "Maximum severity of adverse event Grade 2, patients", "setting": "[1]; 500 mg/m^2 (n=3)", "value": 2}, {"measurement": "Related adverse event (related to study drug as assessed by the investigator), patients", "setting": "[1]; 500 mg/m^2 (n=3)", "value": 2}, {"measurement": "Any serious adverse event, patients", "setting": "[1]; 625 mg/m^2 (n=18)", "value": 6}, {"measurement": "Discontinued treatment due to adverse event, patients", "setting": "[1]; 625 mg/m^2 (n=18)", "value": 2}, {"measurement": "Maximum severity of adverse event Grade 1, patients", "setting": "[1]; 625 mg/m^2 (n=18)", "value": 4}, {"measurement": "Maximum severity of adverse event Grade 2, patients", "setting": "[1]; 625 mg/m^2 (n=18)", "value": 4}, {"measurement": "Maximum severity of adverse event Grade 3, patients", "setting": "[1]; 625 mg/m^2 (n=18)", "value": 9}, {"measurement": "Maximum severity of adverse event Grade 5, patients", "setting": "[1]; 625 mg/m^2 (n=18)", "value": 1}, {"measurement": "Maximum severity of adverse event ≥ Grade 3, patients", "setting": "[1]; 625 mg/m^2 (n=18)", "value": 10}, {"measurement": "Related serious adverse event, patients", "setting": "[1]; 625 mg/m^2 (n=18)", "value": 1}, {"measurement": "duration of QTc prolongation after infusion", "setting": "[1]; 780 mg/m^2", "value": "up to 10 hours"}, {"measurement": "Any adverse event, patients", "setting": "[1]; 780 mg/m^2 (n=9)", "value": 9}, {"measurement": "Any serious adverse event, patients", "setting": "[1]; 780 mg/m^2 (n=9)", "value": 4}, {"measurement": "Maximum severity of adverse event Grade 1, patients", "setting": "[1]; 780 mg/m^2 (n=9)", "value": 1}, {"measurement": "Maximum severity of adverse event Grade 2, patients", "setting": "[1]; 780 mg/m^2 (n=9)", "value": 4}, {"measurement": "Maximum severity of adverse event Grade 3, patients", "setting": "[1]; 780 mg/m^2 (n=9)", "value": 3}, {"measurement": "Maximum severity of adverse event Grade 5, patients", "setting": "[1]; 780 mg/m^2 (n=9)", "value": 1}, {"measurement": "Maximum severity of adverse event ≥ Grade 3, patients", "setting": "[1]; 780 mg/m^2 (n=9)", "value": 4}, {"measurement": "Related adverse event (related to study drug as assessed by the investigator), patients", "setting": "[1]; 780 mg/m^2 (n=9)", "value": 9}, {"measurement": "Related serious adverse event, patients", "setting": "[1]; 780 mg/m^2 (n=9)", "value": 2}, {"measurement": "overall tolerability", "setting": "[1]; 20 to 780 mg/m^2", "value": "well tolerated"}, {"measurement": "cumulative toxicity", "setting": "[1]; across dose levels", "value": "no evidence of cumulative toxicity"}, {"measurement": "drug-related renal toxicity", "setting": "[1]; all dose levels", "value": "no evidence of drug-related renal toxicity"}, {"measurement": "MTD (maximum-tolerated dose)", "setting": "[1]; i.v. infusion days 1, 8 and 15 every 28 days", "value": 625, "unit": "mg/m^2"}, {"measurement": "effect on platelets or white blood cells", "setting": "[1]; in vivo", "value": "no effect on platelets or white blood cells"}, {"measurement": "patients with an AE that led to treatment discontinuation", "setting": "[1]; n=46, all dose levels", "value": 11, "unit": "%"}, {"measurement": "PR prolongation", "setting": "[1]; no control group, chance effect not excluded", "value": "evidence for PR prolongation"}, {"measurement": "Creatine clearance", "setting": "[1]; over time, all dose levels", "value": "stable over time and across all dose levels"}, {"measurement": "serum discolouration at blood draw", "setting": "[1]; three patients (four blood draws), without any clinical correlates", "value": "discoloured serum, green in colour"}, {"measurement": "Any serious adverse event, patients", "setting": "[1]; total patients (n=46)", "value": 15}, {"measurement": "Discontinued treatment due to adverse event, patients", "setting": "[1]; total patients (n=46)", "value": 5}, {"measurement": "Maximum severity of adverse event Grade 1, patients", "setting": "[1]; total patients (n=46)", "value": 11}, {"measurement": "Maximum severity of adverse event Grade 5, patients", "setting": "[1]; total patients (n=46)", "value": 2}, {"measurement": "Maximum severity of adverse event ≥ Grade 3, patients", "setting": "[1]; total patients (n=46)", "value": 19}, {"measurement": "Related serious adverse event, patients", "setting": "[1]; total patients (n=46)", "value": 4}, {"measurement": "mean half-life (t1/2)", "setting": "[2]; across dose levels, may not represent true terminal half-life", "value": 113, "unit": "h"}, {"measurement": "pharmacokinetic linearity", "setting": "[2]; across the dose range evaluated (20-780 mg/m^2)", "value": "first-order linear pharmacokinetics"}, {"measurement": "dose dependence of PK parameters", "setting": "[2]; in vivo", "value": "increased proportionally with dose"}, {"measurement": "mean total clearance (CLtotal)", "setting": "[2]; in vivo", "value": 164, "unit": "mL/h"}, {"measurement": "percentage of the administered dose excreted in the urine (mean)", "setting": "[2]; in vivo", "value": 1.14, "unit": "%"}, {"measurement": "patients with target lesion size reductions", "setting": "advanced solid tumours; 8 of 38 efficacy-evaluable patients", "value": 21, "unit": "%"}, {"measurement": "median duration of disease control", "setting": "advanced solid tumours; [7]", "value": 9, "unit": "weeks"}, {"measurement": "range of duration of disease control", "setting": "advanced solid tumours; [7]", "value": "1–98 weeks"}, {"measurement": "duration of SD from initiation of therapy until PD", "setting": "advanced solid tumours; carcinoid patient continued on compassionate use protocol", "value": 54, "unit": "weeks"}, {"measurement": "number of patients with PR", "setting": "advanced solid tumours; [8]", "value": 1}, {"measurement": "number of patients with SD", "setting": "advanced solid tumours; [8]", "value": 9}, {"measurement": "disease control in patients with carcinoid neuroendocrine tumours", "setting": "advanced solid tumours; one PR and two SDs", "value": "three of five patients had disease control"}, {"measurement": "single-agent anti-tumour activity", "setting": "advanced solid tumours; weekly i.v. days 1, 8 and 15 of every 28-day cycle", "value": "modest anti-tumour activity"}, {"measurement": "effect on stress induction of GRP78", "setting": "GRP78", "value": "suppressing the stress induction of GRP78 in tumour cells"}, {"measurement": "effect on GRP78 chemoresistance", "setting": "[3]; PDAC model", "value": "inhibits GRP78 chemoresistance"}, {"measurement": "sensitivity to cytotoxic drugs", "setting": "[3]; in combination with gemcitabine, drug-resistant PDAC cells", "value": "sensitivity to cytotoxic drugs was restored"}, {"measurement": "tumour burden", "setting": "[4]", "value": "decrease in tumour burden after treatment"}, {"measurement": "synergy in combination", "setting": "[5]", "value": "marked synergy"}]}
{"molecule": "imidazolium-(trans-DMSO-imidazole-tetrachlororuthenate) [NAMI-A]", "values": [{"measurement": "tolerability", "setting": "[6]; monotherapy, clinic trials", "value": "moderately tolerated"}, {"measurement": "activity in combination", "setting": "[6]; phase I/II combination study with gemcitabine", "value": "less activity in combination than with gemcitabine therapy alone"}]}
